ChEMBL document CHEMBL4330143, “Maximizing ER-α Degradation Maximizes Activity in a Tamoxifen-Resistant Breast Cancer Model: Identification of GDC-0927” (ACS Med Chem Lett, 2019)
Activity calls are given as the source filed them. The rule behind the calls is not given here.

Experiments:
Rattus norvegicus [1] = assay: In vivo agonist activity at ERalpha in CD-IGS rat assessed as increase in uterine weight at 60 mg/kg, po for 3 consecutive days measured at 24 hrs post last dose; format: functional, organism-based
Estrogen receptor = target: T1, Estrogen receptor (Homo sapiens, UniProt P03372); assay: Induction of ERalpha degradation in human MCF7 cells assessed as decrease in ERalpha protein level after 4 hrs by InCell Western assay; format: cell-based
T1 sequence (P03372 whole entry): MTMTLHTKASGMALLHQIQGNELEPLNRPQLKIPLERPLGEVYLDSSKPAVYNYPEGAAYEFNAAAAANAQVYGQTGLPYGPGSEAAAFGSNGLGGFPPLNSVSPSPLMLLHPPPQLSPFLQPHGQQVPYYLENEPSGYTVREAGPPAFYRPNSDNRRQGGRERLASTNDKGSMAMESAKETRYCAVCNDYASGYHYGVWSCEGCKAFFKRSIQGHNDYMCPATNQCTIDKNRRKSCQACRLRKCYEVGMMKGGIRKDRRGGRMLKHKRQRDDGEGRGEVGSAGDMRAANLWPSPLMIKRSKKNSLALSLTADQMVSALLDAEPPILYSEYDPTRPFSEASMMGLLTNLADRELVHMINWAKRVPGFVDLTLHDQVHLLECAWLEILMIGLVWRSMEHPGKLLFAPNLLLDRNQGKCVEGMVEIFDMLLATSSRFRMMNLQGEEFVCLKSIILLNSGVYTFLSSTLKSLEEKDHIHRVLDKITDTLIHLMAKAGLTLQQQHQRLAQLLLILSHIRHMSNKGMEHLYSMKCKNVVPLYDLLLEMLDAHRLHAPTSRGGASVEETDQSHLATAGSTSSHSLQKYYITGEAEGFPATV

MCF7 [2] = assay: Antiproliferative activity against human MCF7 cells after 5 days by CellTiter-Glo assay; conditions: MCF7, 120 h
MCF7 [3] = assay: Antitumor activity against tamoxifen-resistant human MCF7 cells xenografted in nude mouse at 100 mg/kg, po daily for 28 days; format: functional, organism-based
Summary of the method: (§1)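 Tamoxifen-resistant MCF-7 tumours grown subcutaneously in mice, with estradiol supplied from subcutaneous 0.72 mg estradiol pellets.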

[4] = Cmax in nude mouse xenografted with tamoxifen-resistant human MCF7 cells at 100 mg/kg, po daily for 28 days measured on day 28 post last dose; format: ADME, organism-based; design: dose 100 mg/kg, route oral; conditions: in vivo
Summary of the method: (§2)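 Tamoxifen-resistant MCF-7 xenograft mice carrying subcutaneous 0.72 mg estradiol pellets. Plasma pharmacokinetics sampled on day 28 of the study, at take-down.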

[5] = Unbound AUC (0 to 24 hrs) in nude mouse xenografted with tamoxifen-resistant human MCF7 cells at 100 mg/kg, po daily for 28 days measured on day 28 post last dose; format: ADME, organism-based; conditions: in vivo; summary of the method: as §2
[6] = Clearance in rat at 10 mg/kg, po daily for 3 days measured on day 3 post last dose; format: ADME, organism-based; conditions: in vivo
[7] = Unbound fraction in mouse plasma; format: ADME, cell-free
Rattus norvegicus [8] = assay: In vivo inverse agonist activity at ERalpha in CD-IGS rat assessed as decrease in uterine weight at 10 mg/kg, po for 3 consecutive days measured at 24 hrs post last dose; format: functional, organism-based
Summary of the method: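 Rat uterine wet weight assay run in agonist mode, with no ethynyl estradiol added. Oral dosing at 10 mg/kg for 3 days. Uterine weights compared with those of vehicle-treated animals.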

[9] = AUC in rat at 10 mg/kg, po daily for 3 days measured on day 3 post last dose; format: ADME, organism-based; conditions: in vivo
[10] = Oral bioavailability in rat at 10 mg/kg daily for 3 days measured on day 3 post last dose; format: ADME, organism-based; conditions: in vivo
[11] = AUC (0 to 24 hrs) in nude mouse xenografted with tamoxifen-resistant human MCF7 cells at 100 mg/kg, po daily for 28 days measured on day 28 post last dose; format: ADME, organism-based; design: time < 24 hr, dose 100 mg/kg, route oral; conditions: in vivo; summary of the method: as §2
[12] = Unbound Cmax in nude mouse xenografted with tamoxifen-resistant human MCF7 cells at 100 mg/kg, po daily for 28 days measured on day 28 post last dose; format: ADME, organism-based; conditions: in vivo, 672 h; summary of the method: as §2
Mus musculus = assay: In vivo induction of ERalpha degradation in tumor of nude mouse xenografted with tamoxifen-resistant human MCF7 cells at 100 mg/kg, po daily for 28 days measured on day 28 post last dose; format: functional, organism-based; summary of the method: as §1
[13] = AUC in mouse at 10 mg/kg, po; format: ADME, organism-based; conditions: in vivo

With CC/C(=C(\c1ccccc1)c1ccc(OCCN(C)C)cc1)c1ccccc1 the Activity (Rattus norvegicus [1]) was “Active”.
CC1=C(c2cccc(O)c2)C(c2ccc(OC[C@H](C)N3CC(CF)C3)cc2)Oc2ccc(O)cc21 (some centres undefined) showed an IC50 (Estrogen receptor) of 0.2 nM and an IC50 (MCF7 [2]) of 0.3 nM.
In the case of CC1=C(c2ccc(F)cc2)[C@H](c2ccc(OCCN3CC(CF)C3)cc2)Oc2ccc(O)cc21, the Activity (MCF7 [3]) is reported as “Active”, the Cmax [4] is reported as 2300 ng/mL and the fAUC [5] is reported as 80 ng·h/mL. The CL/F [6] was 36 mL/min/kg, the Fu [7] was 0.4% and the Activity (Rattus norvegicus [8]) was “Active”. For the same compound, the IC50 (MCF7 [2]) was 0.2 nM, the AUC at 72 h [9] was 1900 ng·h/mL and the bioavailability [10] was 42%. The AUC at 24 h [11] was 21000 ng·h/mL, the fCmax [12] was 0.009 µg/mL and the Activity (Mus musculus) was “Active”.
With CC1=C(c2cccc(O)c2)C(c2ccc(OCCN3CC[C@@H](C(F)F)C3)cc2)Oc2ccc(O)cc21 (some centres undefined) the IC50 (Estrogen receptor) was 0.2 nM and the IC50 (MCF7 [2]) was 0.4 nM.
In the case of CC1=C(c2cccc(O)c2)C(c2ccc(OCCN3CCC[C@H]3CF)cc2)Oc2ccc(O)cc21 (some centres undefined), the IC50 (Estrogen receptor) is reported as 0.2 nM and the IC50 (MCF7 [2]) is reported as 1.4 nM.
CC1=C(c2cccc(O)c2)C(c2ccc(OCCN3CC(CF)C3)cc2)Oc2ccc(O)cc21 (centres undefined) showed an IC50 (MCF7 [2]) of 0.2 nM and an AUC [13] of 160 ng·h/mL.
With CC1=C(c2cccc(O)c2)C(c2ccc(OCCN3CC[C@@H](C#N)C3)cc2)Oc2ccc(O)cc21 (some centres undefined) the IC50 (Estrogen receptor) was 0.8 nM and the IC50 (MCF7 [2]) was 3.6 nM.
With CC1=C(c2ccc(C#N)cc2)C(c2ccc(OCCN3CC(CF)C3)cc2)Oc2ccc(O)cc21 (centres undefined) the IC50 (Estrogen receptor) was 0.2 nM and the IC50 (MCF7 [2]) was 0.3 nM.
COC[C@@H]1CCN(CCOc2ccc(C3Oc4ccc(O)cc4C(C)=C3c3cccc(O)c3)cc2)C1 (some centres undefined) showed an IC50 (Estrogen receptor) of 0.3 nM and an IC50 (MCF7 [2]) of 0.4 nM.
With CC1=C(c2cccc(O)c2)C(c2ccc(OCCN3CC[C@@H](CF)C3)cc2)Oc2ccc(O)cc21 (some centres undefined) the IC50 (Estrogen receptor) was 0.1 nM, the IC50 (MCF7 [2]) was 0.2 nM and the AUC [13] was 40 ng·h/mL.
With CC1=C(c2cccc(O)c2)[C@H](c2ccc(OC[C@H](C)N3CC[C@@H](C)C3)cc2)Oc2ccc(O)cc21 the Activity (MCF7 [3]) was “inactive”, the Cmax [4] was 1300 ng/mL and the fAUC [5] was 190 ng·h/mL. The CL/F [6] was > 60 mL/min/kg, the Fu [7] was 1.6% and the bioavailability [10] was < 15%. For the same compound, the AUC at 24 h [11] was 12000 ng·h/mL, the fCmax [12] was 0.021 µg/mL and the Activity (Mus musculus) was “Active”.
